Results from ChEMBL document CHEMBL2169822, “Discovery and optimization of 1,3,4-trisubstituted-pyrazolone derivatives as novel, potent, and nonsteroidal farnesoid X receptor (FXR) selective antagonists” (J Med Chem, 2012).
Active and inactive are the calls of the source. The rule behind the calls is not given here.

Assays:
[1] = Antagonist activity at GST-tagged human recombinant FXRalphaLBD expressed in Escherichia coli BL21 cells assessed as inhibition of CDCA-induced SRC-1 co-activator association at 40 uM by HTRF assay; type: functional
Procedure, shortened: (§1)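 HTRF coactivator recruitment: 10 nM GST-human FXRαLBD (residues 238–473, E. coli BL21(DE3)), 0.83 nM anti-GST-Eu cryptate, 100 nM biotin-SRC1 peptide, 41.75 nM SA/XL665. Buffer was 50 mM Hepes pH 7.0, 125 mM KF, 0.125% CHAPS, 0.05% dry milk. Compound alone or with CDCA, 30 min at room temperature. Signal was 1000×(668/620 nm). Primary screen at 40 μM; IC50 as mean ± SE, three experiments.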

[2] = Agonist activity at GST tagged human recombinant FXRalphaLBD expressed in Escherichia coli BL21 cells assessed as SRC-1 co-activator association at 40 uM after 30 mins by HTRF assay; type: functional; procedure, shortened: as §1
Mus musculus [3] = experiment: Reduction of hepatic cholesterol level in cholesterol-fed C57BL/6 mouse at 100 mg/kg, po after 10 days; type: functional; parameters: scale not given: the % may be the effect or the level left
Procedure, shortened: (§2)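 Male C57BL/6 mice, 8–12 weeks old, were randomized into five groups of nine. Control mice had ground chow; the other groups had chow with 2% cholesterol. Compound (50 or 100 mg/kg) or reference (100 mg/kg) was suspended in 0.5% CMC-Na and given by oral gavage; control and vehicle mice got 0.5% CMC-Na. Serum and hepatic triglyceride and total cholesterol were measured.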

Mus musculus [4] = experiment: Reduction of hepatic triglyceride level in cholesterol-fed C57BL/6 mouse at 100 mg/kg, po after 10 days; type: functional; parameters: scale not given: the % may be the effect or the level left; procedure, shortened: as §2
HEK-293T [5] = experiment: Antagonist activity at FXRalpha/RXRalpha expressed in HEK293T cells co-expressing GAL4 DBD assessed as inhibition of CDCA-induced transactivation at 50 uM after 18 hrs by luciferase reporter gene assay; type: functional, cell-based; details: Homo sapiens
Procedure, shortened: (§3)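 FXR transactivation in HEK293T cells transiently transfected with pcDNA3.1-FXRα, pcDNA3.1-RXRα, pGL3-FXRE-Luc and pRL-SV40 Renilla vector. Medium was replaced 6 h after transfection with medium holding compound at varied concentrations, with or without 20 μM CDCA, for 18 h. Read-out was dual-luciferase. Three independent experiments.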

[6] = (§4) Antagonist activity at GST-tagged human recombinant FXRalphaLBD expressed in Escherichia coli BL21 cells assessed as inhibition of CDCA-induced SRC-1 co-activator association by HTRF assay; type: functional; procedure, shortened: as §1
BL21 = experiment: as §4; type: functional; procedure, shortened: as §1
Mus musculus [7] = experiment: Reduction of serum triglyceride level in cholesterol-fed C57BL/6 mouse at 100 mg/kg, po after 10 days; type: functional; parameters: scale not given: the % may be the effect or the level left; procedure, shortened: as §2
HEK-293T [8] = experiment: Agonist activity at FXRalpha/RXRalpha expressed in HEK293T cells co-expressing GAL4 DBD after 18 hrs by luciferase based transactivation assay; type: functional, cell-based; details: Homo sapiens; procedure, shortened: as §3
[9] = Agonist activity at GST tagged human recombinant FXRalphaLBD expressed in Escherichia coli BL21 cells assessed as SRC-1 co-activator association after 30 mins by HTRF assay; type: functional; details: BL21, 0.5 h
Procedure, shortened: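 Human FXRα LBD (residues 238–473) expressed as GST fusion in E. coli BL21(DE3) (IPTG 0.2 mM, 20 °C 6 h), purified on glutathione resin then Superdex 75. 10 nM GST-FXRαLBD incubated with 0.83 nM anti-GST-Eu cryptate, 100 nM biotin-SRC1 peptide and 41.75 nM SA/XL665 in 50 mM Hepes pH 7.0, 125 mM KF, 0.125% CHAPS, 0.05% dry milk, 30 min room temperature. Signal read as 1000×(668/620 nm). Primary screen at 40 μM.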

Structure (SMILES) | inhibition at 40 µM [1] | Activity [2] | other results
CCOc1ccc(/C=C2\C(=O)N(c3ccccc3F)N=C2C)cc1OC | 5.5% | <5% | –
CCOc1ccc(/C=C2\C(=O)N(c3ccc([N+](=O)[O-])cc3)N=C2C)cc1OC | 14.8% | 12.7% | –
C/C=C1\C(=O)C[C@H]2[C@@H]3CCC4=CC(=O)CC[C@]4(C)[C@H]3CC[C@]12C [GUGGULSTERONE] | – | – | Activity (Mus musculus [3]): 26.3%; Activity (Mus musculus [4]): 45.1%; inhibition (HEK-293T [5]): Active; IC50 [6]: 89.4 µM; inhibition (BL21): Dose-dependent effect; Activity (Mus musculus [7]): 53.7%
CCOc1ccc(/C=C2\C(=O)N(c3cccc([N+](=O)[O-])c3)N=C2C)cc1OC | < 5% | 29.2% | –
CCOc1ccc(/C=C2\C(=O)N(c3ccc(C(F)(F)F)cc3)N=C2C)cc1OC | 9.5% | <5% | –
COc1cc(/C=C2\C(=O)N(c3cccc(C(=O)O)c3)N=C2C)ccc1OC(C)C | < 5% | <5% | –
CC1=NN(c2cccc(C(=O)O)c2)C(=O)/C1=C\c1ccc(O)c(O)c1 | 17.4% | <5% | –
CCOc1ccc(/C=C2\C(=O)N(c3ccc(Cl)c(Cl)c3)N=C2C)cc1OC | 7.3% | <5% | –
COc1cc(/C=C2\C(=O)N(c3cccc(C(=O)OC(C)C)c3)N=C2C)ccc1O | 29.9% | <5% | –
CC1=NN(c2cccc(C(=O)O)c2)C(=O)/C1=C\C=C\c1ccccc1 | 32.1% | <5% | –
CCOc1ccc(/C=C2\C(=O)N(c3ccc(C(C)C)cc3)N=C2C)cc1OC | 7.7% | <5% | –
CCOc1ccc(/C=C2\C(=O)N(c3cc(C(F)(F)F)cc(C(F)(F)F)c3)N=C2C)cc1OC | < 5% | <5% | –
CC1=NN(c2ccccc2)C(=O)/C1=C\c1ccc(Br)cc1 | 72.6% | <5% | Activity (HEK-293T [8]): inactive; IC50 [6]: 9.93 µM
C[C@H](CCC(=O)O)[C@H]1CC[C@H]2[C@@H]3[C@H](O)C[C@@H]4C[C@H](O)CC[C@]4(C)[C@H]3CC[C@]12C [CHENODIOL] | – | – | EC50 [9]: 12.5 µM
COc1cc(/C=C2\C(=O)N(c3cccc(C(=O)O)c3)N=C2C)ccc1O | < 5% | 6.4% | –
CCOc1ccc(/C=C2\C(=O)N(c3cccc(C(F)(F)F)c3)N=C2C)cc1OC | < 5% | <5% | –
CC1=NN(c2ccccc2)C(=O)/C1=C\c1ccccc1 | 23.1% | <5% | –
CCOc1ccc(/C=C2\C(=O)N(c3c(F)c(F)c(F)c(F)c3F)N=C2C)cc1OC | 43.6% | <5% | Activity (HEK-293T [8]): inactive; IC50 [6]: 82.2 µM
COc1cc(/C=C2\C(=O)N(c3cccc([N+](=O)[O-])c3)N=C2C(C)C)ccc1O | 26.4% | <5% | –
CCCCCOc1ccc(/C=C2\C(=O)N(c3cccc(C(=O)O)c3)N=C2C)cc1OC | 55.4% | <5% | Activity (HEK-293T [8]): inactive; IC50 [6]: 39.2 µM
COc1ccc(/C=C2\C(=O)N(c3cccc([N+](=O)[O-])c3)N=C2C)c2ccccc12 | 22.7% | <5% | –
CC1=NN(c2cccc([N+](=O)[O-])c2)C(=O)/C1=C\c1ccc(C)s1 | < 5% | <5% | –
CCOC(=O)c1cccc(N2N=C(C)/C(=C/c3ccc(OCC)c(OC)c3)C2=O)c1 | 9.4% | <5% | –
CCOc1ccc(/C=C2\C(=O)N(c3cc(Cl)cc(Cl)c3)N=C2C)cc1OC | < 5% | <5% | –
CC1=NN(c2ccc([N+](=O)[O-])cc2)C(=O)/C1=C(/C)c1ccc(Cl)cc1 | 16.8% | <5% | –
COc1cc(/C=C2\C(=O)N(c3cccc(C(=O)O)c3)N=C2C)ccc1OCc1ccccc1 | 57.5% | <5% | Activity (HEK-293T [8]): inactive; IC50 [6]: 33.8 µM
CCOc1ccc(/C=C2\C(=O)N(c3cccc(C(=O)O)c3)N=C2C)cc1OC | 48.5% | 9% | IC50 [6]: 69 µM
